Experimental data of several laboratories.
Compare with care: the assays were run in different laboratories.
Target: Cytoplasmic tyrosine-protein kinase BMX (BMX, Homo sapiens, UniProt P51813)
Observed: enzyme activity
Mode: inhibitor
Residues used in one study (P51813 1-675): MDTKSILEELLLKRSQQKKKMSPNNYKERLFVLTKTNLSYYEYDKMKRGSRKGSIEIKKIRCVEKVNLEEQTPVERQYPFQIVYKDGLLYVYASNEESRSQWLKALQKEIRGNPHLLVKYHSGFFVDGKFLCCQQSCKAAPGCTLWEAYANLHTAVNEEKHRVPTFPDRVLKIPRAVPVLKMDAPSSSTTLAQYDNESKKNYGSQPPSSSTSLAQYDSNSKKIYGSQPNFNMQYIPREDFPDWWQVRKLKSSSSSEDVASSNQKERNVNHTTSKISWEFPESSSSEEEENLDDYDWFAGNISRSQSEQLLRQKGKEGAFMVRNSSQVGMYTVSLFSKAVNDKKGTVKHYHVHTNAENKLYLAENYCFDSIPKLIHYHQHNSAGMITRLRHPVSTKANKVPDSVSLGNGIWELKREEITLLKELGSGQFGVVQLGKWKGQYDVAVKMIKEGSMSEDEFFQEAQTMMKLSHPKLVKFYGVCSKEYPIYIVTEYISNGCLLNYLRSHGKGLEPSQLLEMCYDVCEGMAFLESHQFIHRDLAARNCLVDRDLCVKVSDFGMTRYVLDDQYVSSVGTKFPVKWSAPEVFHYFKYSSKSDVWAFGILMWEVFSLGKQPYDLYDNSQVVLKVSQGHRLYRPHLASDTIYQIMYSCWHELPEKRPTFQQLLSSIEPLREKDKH

SMILES | technique | concentration | remaining activity
CCCOc1ccc(OC)c(F)c1C(=O)c1ccc(C(=O)N[C@@H]2CNC[C@H]2NC(=O)c2ccc3[nH]ncc3c2)cc1 |  | 10 µM | 87%
CCN(CC)CCNC(=O)c1c(C)[nH]c(/C=C2\C(=O)Nc3ccc(Cl)cc32)c1C |  | 0.5 µM | 99.3%
CCN(CC)c1ccc(C2=NNC(=O)CC2C)cc1[N+](=O)[O-] (stereo not drawn) |  | 10 µM | 96%
O=C(O)c1ccc2c3c1cccc3c(=O)n1c3ccccc3nc21 |  | 0.5 µM | 96.4%
Cc1ccc(C(=O)Nc2ccc(CN3CCN(C)CC3)c(C(F)(F)F)c2)cc1C#Cc1cnc2cccnn12 |  | 23.5 nM | 47%
Nc1ncnc2occ(-c3ccc(NC(=O)Nc4cc(C(F)(F)F)ccc4F)cc3)c12 |  | 20 µM | 0.5%
Cc1cnc(NC2CCOCC2)nc1-n1cnc(C(=O)NC(CN)c2cc(F)cc(Cl)c2)c1 (stereo not drawn) | radiometric | 1 µM | 117%
COc1cc(Cl)c(C(=O)N[C@@H](CN[C@H]2CC[C@@H](N)CC2)Cc2ccc(C#N)cc2)cc1-c1ccc(CN[C@H](C)c2ccc(C)cc2)o1 |  | 1 µM | 72%
CC(C)(C)c1nc(-c2cccc(NS(=O)(=O)c3c(F)cccc3F)c2F)c(-c2ccnc(N)n2)s1 | radiometric | 1 µM | 75%
COc1cc2ncc(-c3ccccc3)nc2cc1OC |  | 0.5 µM | 92.2%
O=C(Nc1cnn(-c2csc(C(=O)NC3COC3)c2)c1)Nc1c(F)cccc1Cl |  | 5 µM | 96.8%
COc1ccc(C(=O)Nc2sc3c(c2C(N)=O)CCCC3)cc1OC |  | 0.5 µM | 89.8%
CC(C)(O)[C@H]1CC[C@H](Nc2ccc3ncc(-c4cccc(C(F)(F)F)c4)n3n2)CC1 |  | 1 µM | 71.5%
Cc1sc(C(=O)NC2COC2)cc1-n1cc(NC(=O)Nc2c(F)cccc2Cl)cn1 |  | 10 µM | 92.9%
CC(C)(C)c1nc2c(s1)c1nc(N)ncc1c1ccc(NS(=O)(=O)c3c(F)cccc3F)c(F)c12 | radiometric | 1 µM | 87%
